Data: ChEMBL document CHEMBL3045298, “Furan-2,5-dimethylene-tethered bis-imidacloprid insecticide conferring high potency” (J Agric Food Chem, 2010)

biological target: T1, Nicotinic acetylcholine receptor alpha 5 subunit (Musca domestica, UniProt A9XFY4); assay: Displacement of [3H]IMI from Musca domestica (house fly) brain nicotinic acetylcholine receptor
T1 sequence (A9XFY4 whole entry): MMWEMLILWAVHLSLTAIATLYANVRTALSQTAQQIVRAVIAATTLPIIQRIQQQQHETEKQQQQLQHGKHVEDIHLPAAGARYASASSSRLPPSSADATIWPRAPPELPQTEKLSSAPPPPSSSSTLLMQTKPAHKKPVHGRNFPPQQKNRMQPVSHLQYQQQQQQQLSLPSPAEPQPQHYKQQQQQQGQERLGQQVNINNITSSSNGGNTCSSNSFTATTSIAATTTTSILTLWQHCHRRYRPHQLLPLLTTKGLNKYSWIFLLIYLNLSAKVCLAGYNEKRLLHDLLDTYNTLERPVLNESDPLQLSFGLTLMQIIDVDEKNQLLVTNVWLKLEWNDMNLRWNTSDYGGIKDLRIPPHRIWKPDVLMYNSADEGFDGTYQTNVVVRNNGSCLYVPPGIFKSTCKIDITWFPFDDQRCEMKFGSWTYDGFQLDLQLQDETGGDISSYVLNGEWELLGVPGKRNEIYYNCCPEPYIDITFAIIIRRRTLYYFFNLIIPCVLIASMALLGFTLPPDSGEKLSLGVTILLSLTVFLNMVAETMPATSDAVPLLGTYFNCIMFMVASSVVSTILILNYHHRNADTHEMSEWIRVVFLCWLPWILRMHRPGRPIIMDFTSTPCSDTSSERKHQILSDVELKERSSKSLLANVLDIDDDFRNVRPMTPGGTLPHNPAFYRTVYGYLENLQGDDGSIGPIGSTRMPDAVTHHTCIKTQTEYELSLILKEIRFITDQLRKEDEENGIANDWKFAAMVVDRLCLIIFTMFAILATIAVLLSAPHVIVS
Method in brief: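 Native housefly (Musca domestica) brain nAChR preparation with [3H]IMI radioligand at 5 nM (Kd 5.4 nM). IC50 is the molar concentration inhibiting 50% of specific [3H]IMI binding, fitted by iterative nonlinear least-squares regression. Ki derived as IC50/(1 + [L]/Kd).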

Going from O=[N+]([O-])/N=C1/N(Cc2ccc(Cc3ccc(CN4CCN(Cc5ccc(Cl)nc5)/C4=N\[N+](=O)[O-])cc3)cc2)CCN1Cc1ccc(Cl)nc1 to O=[N+]([O-])/N=C1/N(Cc2ccc(CN3CCN(Cc4ccc(Cl)nc4)/C3=N\[N+](=O)[O-])cc2)CCN1Cc1ccc(Cl)nc1, the Ki falls from 17 µM to 2.27 µM (7.5-fold).

Going from O=[N+]([O-])/N=C1/N(CCCOCCCN2CCN(Cc3ccc(Cl)nc3)/C2=N\[N+](=O)[O-])CCN1Cc1ccc(Cl)nc1 to O=[N+]([O-])/N=C1/N(CCOCCN2CCN(Cc3ccc(Cl)nc3)/C2=N\[N+](=O)[O-])CCN1Cc1ccc(Cl)nc1, the Ki falls from 2.66 µM to 0.53 µM (5-fold).

Compared with O=[N+]([O-])/N=C1\N(Cc2ccc(Cl)nc2)CCN1Cc1ccc(CN2CCN(Cc3ccc(Cl)nc3)/C2=N\[N+](=O)[O-])o1, O=[N+]([O-])/N=C1\N(Cc2ccc(Cl)nc2)CCN1Cc1ccc(CN2CCN(Cc3ccc(Cl)nc3)/C2=N\[N+](=O)[O-])s1 is 5-fold higher in Ki: 0.03 µM for the first, 0.15 µM for the second.

Going from O=C(/N=C1/N(CCCCCCCN2CCN(Cc3ccc(Cl)nc3)/C2=N/C(=O)C(F)(F)F)CCN1Cc1ccc(Cl)nc1)C(F)(F)F to O=C(/N=C1/N(CCCCCCCCN2CCN(Cc3ccc(Cl)nc3)/C2=N\C(=O)C(F)(F)F)CCN1Cc1ccc(Cl)nc1)C(F)(F)F, the Ki rises from 2.9 µM to 26 µM (9-fold).

Going from O=C(/N=C1/N(CCCCCN2CCN(Cc3ccc(Cl)nc3)/C2=N/C(=O)C(F)(F)F)CCN1Cc1ccc(Cl)nc1)C(F)(F)F to O=C(/N=C1/N(CCCCCCN2CCN(Cc3ccc(Cl)nc3)/C2=N/C(=O)C(F)(F)F)CCN1Cc1ccc(Cl)nc1)C(F)(F)F, the Ki rises from 16 µM to 26 µM (1.6-fold).

O=[N+]([O-])/N=C1\N(Cc2ccc(Cl)nc2)CCN1Cc1cncc(CN2CCN(Cc3ccc(Cl)nc3)/C2=N\[N+](=O)[O-])c1 and O=[N+]([O-])/N=C1\N(Cc2ccc(Cl)nc2)CCN1Cc1cccc(CN2CCN(Cc3ccc(Cl)nc3)/C2=N\[N+](=O)[O-])c1 are within 1.5-fold of each other in Ki: 2.3 µM for the first, 2.77 µM for the second.

Compared with O=[N+]([O-])NC1=NCCN1Cc1ccc(Cl)nc1 [IMIDACLOPRID], CC(C)(CCN1CCN(Cc2ccc(Cl)nc2)/C1=N\[N+](=O)[O-])CCN1CCN(Cc2ccc(Cl)nc2)/C1=N\[N+](=O)[O-] is 320-fold higher in Ki: 0.0046 µM for the first, 1.46 µM for the second. The first binds more tightly here.

First: O=[N+]([O-])/N=C1\N(Cc2ccc(Cl)nc2)CCN1Cc1cccc(CN2CCN(Cc3ccc(Cl)nc3)/C2=N\[N+](=O)[O-])n1
Second: O=[N+]([O-])/N=C1\N(Cc2ccc(Cl)nc2)CCN1Cc1ccccc1-c1ccccc1CN1CCN(Cc2ccc(Cl)nc2)/C1=N\[N+](=O)[O-]
The Ki of the first is 6.5-fold higher: 5.2 µM for the first, 0.8 µM for the second. The second binds more tightly here.

In the case of O=C(CN1CCN(Cc2ccc(Cl)nc2)/C1=N\[N+](=O)[O-])OCCOC(=O)CN1CCN(Cc2ccc(Cl)nc2)/C1=N\[N+](=O)[O-], the Ki is reported as 1.55 µM.

tested on: Musca domestica; assay: Insecticidal activity against Musca domestica (house fly) assessed as mortality at LD50 concentration intrathoracic injection in presence of cytochrome P450 inhibitor O-propyl O-(2-propynyl) phenylphosphonate; assay type: functional
Method in brief: (§1)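 Houseflies were first pretreated with the P450 inhibitor O-propyl O-(2-propynyl) phenylphosphonate, then dosed by intrathoracic injection. Lethality was scored 24 h after administration, and the 50% lethal dose was determined.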

O=[N+]([O-])/N=C1/N(Cc2ccc(Cc3ccc(CN4CCN(Cc5ccc(Cl)nc5)/C4=N\[N+](=O)[O-])cc3)cc2)CCN1Cc1ccc(Cl)nc1 and O=[N+]([O-])/N=C1/N(Cc2ccc(CN3CCN(Cc4ccc(Cl)nc4)/C3=N\[N+](=O)[O-])cc2)CCN1Cc1ccc(Cl)nc1 are the same in mortality: 0% for the first, 0% for the second.

O=[N+]([O-])/N=C1/N(CCCOCCCN2CCN(Cc3ccc(Cl)nc3)/C2=N\[N+](=O)[O-])CCN1Cc1ccc(Cl)nc1 and O=[N+]([O-])/N=C1/N(CCOCCN2CCN(Cc3ccc(Cl)nc3)/C2=N\[N+](=O)[O-])CCN1Cc1ccc(Cl)nc1 are the same in mortality: 0% for the first, 0% for the second.

O=C(/N=C1/N(CCCCCCCN2CCN(Cc3ccc(Cl)nc3)/C2=N/C(=O)C(F)(F)F)CCN1Cc1ccc(Cl)nc1)C(F)(F)F and O=C(/N=C1/N(CCCCCCCCN2CCN(Cc3ccc(Cl)nc3)/C2=N\C(=O)C(F)(F)F)CCN1Cc1ccc(Cl)nc1)C(F)(F)F are the same in mortality: 0% for the first, 0% for the second.

O=C(/N=C1/N(CCCCCN2CCN(Cc3ccc(Cl)nc3)/C2=N/C(=O)C(F)(F)F)CCN1Cc1ccc(Cl)nc1)C(F)(F)F and O=C(/N=C1/N(CCCCCCN2CCN(Cc3ccc(Cl)nc3)/C2=N/C(=O)C(F)(F)F)CCN1Cc1ccc(Cl)nc1)C(F)(F)F are the same in mortality: 0% for the first, 0% for the second.

Compared with O=[N+]([O-])/N=C1\N(Cc2ccc(Cl)nc2)CCN1Cc1cncc(CN2CCN(Cc3ccc(Cl)nc3)/C2=N\[N+](=O)[O-])c1, O=[N+]([O-])/N=C1\N(Cc2ccc(Cl)nc2)CCN1Cc1cccc(CN2CCN(Cc3ccc(Cl)nc3)/C2=N\[N+](=O)[O-])c1 is lower in mortality: 10% for the first, 0% for the second.

Going from O=[N+]([O-])/N=C1\N(Cc2ccc(Cl)nc2)CCN1Cc1cccc(CN2CCN(Cc3ccc(Cl)nc3)/C2=N\[N+](=O)[O-])n1 to O=[N+]([O-])/N=C1\N(Cc2ccc(Cl)nc2)CCN1Cc1ccccc1-c1ccccc1CN1CCN(Cc2ccc(Cl)nc2)/C1=N\[N+](=O)[O-], the mortality rises from 0% to 10%.

CC(C)(CCN1CCN(Cc2ccc(Cl)nc2)/C1=N\[N+](=O)[O-])CCN1CCN(Cc2ccc(Cl)nc2)/C1=N\[N+](=O)[O-] and O=C(CN1CCN(Cc2ccc(Cl)nc2)/C1=N\[N+](=O)[O-])OCCOC(=O)CN1CCN(Cc2ccc(Cl)nc2)/C1=N\[N+](=O)[O-] are the same in mortality: 0% for the first, 0% for the second.

tested on: Musca domestica; assay: Insecticidal activity against Musca domestica (house fly) measured after intrathoracic compound injection in presence of cytochrome P450 inhibitor O-propyl O-(2-propynyl) phenylphosphonate; assay type: functional; method in brief: as §1

O=[N+]([O-])/N=C1/N(Cc2ccc(Cc3ccc(CN4CCN(Cc5ccc(Cl)nc5)/C4=N\[N+](=O)[O-])cc3)cc2)CCN1Cc1ccc(Cl)nc1 and O=[N+]([O-])/N=C1/N(Cc2ccc(CN3CCN(Cc4ccc(Cl)nc4)/C3=N\[N+](=O)[O-])cc2)CCN1Cc1ccc(Cl)nc1 cannot be ordered by LD50: > 1 mg/kg for the first, > 1 mg/kg for the second.

O=[N+]([O-])/N=C1/N(CCCOCCCN2CCN(Cc3ccc(Cl)nc3)/C2=N\[N+](=O)[O-])CCN1Cc1ccc(Cl)nc1 and O=[N+]([O-])/N=C1/N(CCOCCN2CCN(Cc3ccc(Cl)nc3)/C2=N\[N+](=O)[O-])CCN1Cc1ccc(Cl)nc1 cannot be ordered by LD50: > 1 mg/kg for the first, > 1 mg/kg for the second.

Going from O=[N+]([O-])/N=C1\N(Cc2ccc(Cl)nc2)CCN1Cc1ccc(CN2CCN(Cc3ccc(Cl)nc3)/C2=N\[N+](=O)[O-])o1 to O=[N+]([O-])/N=C1\N(Cc2ccc(Cl)nc2)CCN1Cc1ccc(CN2CCN(Cc3ccc(Cl)nc3)/C2=N\[N+](=O)[O-])s1, the LD50 rises from 0.14 mg/kg to 1 mg/kg (7.1-fold).

O=C(/N=C1/N(CCCCCCCN2CCN(Cc3ccc(Cl)nc3)/C2=N/C(=O)C(F)(F)F)CCN1Cc1ccc(Cl)nc1)C(F)(F)F and O=C(/N=C1/N(CCCCCCCCN2CCN(Cc3ccc(Cl)nc3)/C2=N\C(=O)C(F)(F)F)CCN1Cc1ccc(Cl)nc1)C(F)(F)F cannot be ordered by LD50: > 1 mg/kg for the first, > 1 mg/kg for the second.

O=C(/N=C1/N(CCCCCN2CCN(Cc3ccc(Cl)nc3)/C2=N/C(=O)C(F)(F)F)CCN1Cc1ccc(Cl)nc1)C(F)(F)F and O=C(/N=C1/N(CCCCCCN2CCN(Cc3ccc(Cl)nc3)/C2=N/C(=O)C(F)(F)F)CCN1Cc1ccc(Cl)nc1)C(F)(F)F cannot be ordered by LD50: > 1 mg/kg for the first, > 1 mg/kg for the second.

O=[N+]([O-])/N=C1\N(Cc2ccc(Cl)nc2)CCN1Cc1cncc(CN2CCN(Cc3ccc(Cl)nc3)/C2=N\[N+](=O)[O-])c1 and O=[N+]([O-])/N=C1\N(Cc2ccc(Cl)nc2)CCN1Cc1cccc(CN2CCN(Cc3ccc(Cl)nc3)/C2=N\[N+](=O)[O-])c1 cannot be ordered by LD50: > 1 mg/kg for the first, > 1 mg/kg for the second.

Going from O=[N+]([O-])NC1=NCCN1Cc1ccc(Cl)nc1 [IMIDACLOPRID] to CC(C)(CCN1CCN(Cc2ccc(Cl)nc2)/C1=N\[N+](=O)[O-])CCN1CCN(Cc2ccc(Cl)nc2)/C1=N\[N+](=O)[O-], the LD50 rises from 0.03 mg/kg to > 1 mg/kg.

O=[N+]([O-])/N=C1\N(Cc2ccc(Cl)nc2)CCN1Cc1cccc(CN2CCN(Cc3ccc(Cl)nc3)/C2=N\[N+](=O)[O-])n1 and O=[N+]([O-])/N=C1\N(Cc2ccc(Cl)nc2)CCN1Cc1ccccc1-c1ccccc1CN1CCN(Cc2ccc(Cl)nc2)/C1=N\[N+](=O)[O-] cannot be ordered by LD50: > 1 mg/kg for the first, > 1 mg/kg for the second.

For O=C(CN1CCN(Cc2ccc(Cl)nc2)/C1=N\[N+](=O)[O-])OCCOC(=O)CN1CCN(Cc2ccc(Cl)nc2)/C1=N\[N+](=O)[O-], the LD50 was > 1 mg/kg.
